Reference: ChEMBL document CHEMBL1629552, “In vitro and in vivo treatments of echinococcus protoscoleces and metacestodes with artemisinin and artemisinin derivatives” (Antimicrob Agents Chemother, 2008)
Activity calls are given as the source filed them. No cut-off for these calls is given here.

How the values were obtained:
[1] = test system: Echinococcus granulosus; assay: Antimicrobial activity against Echinococcus granulosus protoscoleces assessed as reduction in protoscoleces viability at 10 uM by trypan blue exclusion assay; type: functional
Summary of the method: (§1)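 E. granulosus protoscoleces were isolated and kept in vitro per earlier work. Compounds from 10 mM DMSO stocks were added at 4, 10 and 40 μM, with nitazoxanide as positive control and DMSO as solvent control. Viability was scored microscopically by trypan blue exclusion over days of culture. The experiment was repeated three times.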

[2] = test system: Echinococcus multilocularis; assay: Antimicrobial activity against Echinococcus multilocularis metacestode assessed as increase in alkaline phosphatase activity at 40 uM
[3] = test system: Echinococcus multilocularis; assay: Antimicrobial activity against Echinococcus multilocularis metacestode assessed as increase in alkaline phosphatase activity at 40 uM within 4 days; type: functional, organism-based
Summary of the method: (§2)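 In vitro-cultured E. multilocularis metacestode vesicles were treated for 12 days with compounds at 40 μM (10 mM DMSO stocks). Albendazole was the positive control and matching DMSO the negative control. Culture supernatant was sampled daily and stored at −20°C, and parasite alkaline phosphatase (EmAP) activity was assayed at the time points shown.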

[4] = test system: Echinococcus granulosus; assay: Antimicrobial activity against Echinococcus granulosus protoscoleces assessed as reduction in protoscoleces viability at 40 uM by trypan blue exclusion assay; type: functional; summary of the method: as §1
[5] = test system: Echinococcus multilocularis; assay: Antimicrobial activity against Echinococcus multilocularis -infected in BALB/c mouse assessed as parasite weight at 200 mg/kg body weight intragastrically administered 8 weeks post-infecion (reference value: 5.71+/-1.79 g); type: functional; details: route intragastric
[6] = organism: Mus musculus; assay: Toxicity against Echinococcus multilocularis -infected in BALB/c mouse assessed as adverse effect; type: organism-based; details: in vivo
[7] = test system: Echinococcus granulosus; assay: Antimicrobial activity against Echinococcus granulosus metacestode assessed as loss of multicellular structure of germinal layer by transmission electron microscopy; type: functional
[8] = test system: Echinococcus multilocularis; assay: Antimicrobial activity against Echinococcus multilocularis metacestode assessed as loss of multicellular structure of germinal layer by transmission electron microscopy; type: functional, organism-based
[9] = test system: Echinococcus granulosus; assay: Antimicrobial activity against Echinococcus granulosus protoscoleces assessed as reduction in protoscoleces viability at 40 uM upto 2 days by trypan blue exclusion assay; type: functional; summary of the method: as §1
[10] = test system: Echinococcus granulosus; assay: Antimicrobial activity against Echinococcus granulosus protoscoleces assessed as reduction in protoscoleces viability at 40 uM after 6 days by trypan blue exclusion assay; type: functional; summary of the method: as §1
[11] = test system: Echinococcus multilocularis; assay: Antimicrobial activity against Echinococcus multilocularis metacestode assessed as increase in alkaline phosphatase activity at 40 uM after 8 days; type: functional, organism-based; summary of the method: as §2

| Compound | Activity [1] | Activity [2] | Activity [3] | Activity [4] | Activity [5] [g] | Activity [6] | Activity [7] | Activity [8] | Activity [9] | Activity [10] [%] | Activity [11] |
| --- | --- | --- | --- | --- | --- | --- | --- | --- | --- | --- | --- |
| CC(=O)Oc1ccccc1C(=O)Nc1ncc([N+](=O)[O-])s1 | Active | – | – | – | – | – | – | – | – | – | – |
| CO[C@H]1O[C@@H]2O[C@@]3(C)CC[C@H]4[C@H](C)CC[C@@H]([C@H]1C)[C@@]24OO3 | – | inactive | inactive | inactive | – | – | – | – | – | – | – |
| C[C@@H]1CC[C@H]2[C@@H](C)C(=O)O[C@@H]3O[C@@]4(C)CC[C@@H]1[C@]32OO4 | – | inactive | inactive | inactive | – | – | – | – | – | – | – |
| CCCSc1ccc2[nH]c(NC(=O)OC)nc2c1 [ALBENDAZOLE] | – | – | – | – | 2.96 | – | – | – | – | – | – |
| C[C@H]1[C@@H](O)O[C@@H]2O[C@@]3(C)CC[C@H]4[C@H](C)CC[C@@H]1[C@@]24OO3 [ARTENIMOL] | inactive | inactive | – | Active | 4.11 | Non-toxic | Active | Active | inactive | 90 | Active |
| C[C@H]1[C@H](OC(=O)CCC(=O)O)O[C@@H]2O[C@@]3(C)CC[C@H]4[C@H](C)CC[C@@H]1[C@@]24OO3 [ARTESUNATE] | inactive | inactive | Active | Active | 4.6 | Non-toxic | Active | Active | – | – | – |
